In ChEMBL document CHEMBL1629660, “Pharmacodynamics of tigecycline against phenotypically diverse Staphylococcus aureus isolates in a murine thigh model” (Antimicrob Agents Chemother, 2009):
In brackets after ≈: the same amount, converted by molar mass.

What was measured:
[1] = fAUC/MIC in methicillin-sensitive Staphylococcus aureus ATCC 29213-infected neutropenic ICR mouse at stasis dose; type: functional
Outline: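 fT>MIC, fCmax/MIC and fAUC/MIC were built from the serum pharmacokinetics, protein binding, modal broth-microdilution MIC (triplicate, CLSI) and 24-h thigh CFU change. Each index was fit to a sigmoidal Emax model. EI50, EI80 and stasis exposures were taken from each isolate's curve.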

[2] = Cmax in neutropenic ICR mouse infected with Staphylococcus aureus ATCC 29213 at 12.5 mg/kg, sc by HPLC; type: ADME, organism-based; design: dose 12.5 mg/kg, route subcutaneous; conditions: in vivo
Outline: (§1)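 Neutropenic female ICR mice (cyclophosphamide 150 and 100 mg/kg ip, 4 days and 1 day before inoculation), both thighs inoculated im with ~10^7 CFU/ml of ATCC 29213. Single sc doses of 50, 25, 12.5 or 6.25 mg/kg. Cardiac blood taken from groups of six at 8–12 times over 0.5–24 h. Serum measured by HPLC (linear 0.05–5 µg/ml). Two-compartment fit by nonlinear least squares; AUC by trapezoidal rule.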

[3] = system: Staphylococcus aureus; assay: Antimicrobial activity against Community-acquired methicillin-resistant Staphylococcus aureus isolate 156 by broth microdilution method; type: functional
Outline: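 Tigecycline MIC by CLSI broth microdilution, run in triplicate; modal MIC reported. Isolates stored at –80°C in double-strength skim milk and subcultured twice on Trypticase soy agar with 5% sheep blood before use.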

[4] = Elimination half life in neutropenic ICR mouse infected with methicillin-sensitive Staphylococcus aureus ATCC 29213 at 12.5 mg/kg, sc by HPLC; type: ADME, organism-based; design: dose 12.5 mg/kg, route subcutaneous; conditions: in vivo, read-out: beta t1/2 (converted); outline: as §1
[5] = r2 for fCmax/MIC in community acquired methicillin-resistant Staphylococcus aureus isolate 144-infected neutropenic ICR mouse
[6] = system: Staphylococcus aureus; assay: Antimicrobial activity against community acquired methicillin-resistant Staphylococcus aureus isolate 156 infected in neutropenic ICR mouse assessed as change in bacterial load after 24 hrs; type: functional
Outline: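 Female ICR mice (~25 g) made neutropenic with cyclophosphamide 150 and 100 mg/kg ip, 4 and 1 days before infection. Each thigh inoculated im with 0.1 ml of ~10^7 CFU/ml from an overnight subculture. Tigecycline sc (0.2 ml) given 2 h later as single or multiple doses of 1.56–50 mg/kg, 1.56–400 mg/kg/day, 3 mice/group. Saline-injected controls. Thighs harvested at 24 h, homogenized in saline, plated on blood agar; log10 CFU change vs 0-h controls.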

CN(C)c1cc(NC(=O)CNC(C)(C)C)c(O)c2c1C[C@H]1C[C@H]3[C@H](N(C)C)C(O)=C(C(N)=O)C(=O)[C@@]3(O)C(O)=C1C2=O [TIGECYCLINE]
fAUC/MIC [1]: 0.5 | Cmax [2]: 2380 ng/mL | MIC [3]: 0.125 µg/mL (≈ 0.213 µM) | half-life [4]: 10.1 h | r2 [5]: 0.77 | log10CFU/ml [6]: 2.1
